Laboratory results taken from ChEMBL document CHEMBL4689842, “EUbOPEN Chemogenomics Library wave 1” (2021).
“And” between values parts separate entries of the source, which are not always exact repeats. Equal entries are not always repeated.

Tests used:
Assay type in all cases: toxicity, cell-based
[1] = tested on: Fibroblast; assay: Multiplex assay against human fibroblast
Procedure, shortened: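 Four dyes were applied at seeding to live cells: Hoechst33342, BioTracker Green Microtubule Cytoskeleton Dye, MitoTracker Red and Annexin V Alexa Fluor 680. Imaging after compound addition used a CQ1 microscope at 37°C and 5% CO2. CellPathfinder machine-learning gating then sorted cells into Hoechst high-intensity objects or normal cells, normal cells into healthy, pyknosed or fragmented nuclei, and pyknosed cells into mitotic or apoptotic, with tubulin, mitochondrial-mass and membrane-permeability phenotypes given as per cents of healthy-nucleus cells.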

[2] = tested on: HEK-293T; assay: Incucyte cell viability with HEK293T; conditions: human, 10 µM, compound concentration 10 uM; further: filed as whole numbers so only -1 and 0 and 1 occur
[3] = tested on: Fibroblast; assay: Incucyte cell viability with human fibroblast; conditions: 10 µM, compound concentration 10 uM; further: filed as whole numbers so only -1 and 0 and 1 occur
[4] = tested on: U2OS; assay: Incucyte cell viability with U2OS; conditions: human, 10 µM, compound concentration 10 uM; further: filed as whole numbers so only -1 and 0 and 1 occur
[5] = 12 h, 1 µM, compound concentration 1 uM, replicate 1
[6] = 12 h, 1 µM, compound concentration 1 uM, replicate 2
[7] = 12 h, 10 µM, compound concentration 10 uM, replicate 1
[8] = 12 h, 10 µM, compound concentration 10 uM, replicate 2
[9] = 24 h, 1 µM, compound concentration 1 uM, replicate 1
[10] = 24 h, 1 µM, compound concentration 1 uM, replicate 2
[11] = 24 h, 10 µM, compound concentration 10 uM, replicate 1
[12] = 24 h, 10 µM, compound concentration 10 uM, replicate 2
[13] = 48 h, 10 µM, compound concentration 10 uM, replicate 1
[14] = 48 h, 10 µM, compound concentration 10 uM, replicate 2
[15] = 0 h, replicate number 1, timepoint 0 hours
[16] = 6 h, replicate number 1, timepoint 6 hours
[17] = 18 h, replicate number 1, timepoint 18 hours
[18] = 24 h, replicate number 1, timepoint 24 hours
[19] = 12 h, replicate number 1, timepoint 12 hours

For `Cc1c(Nc2ccc(S(=O)(=O)N3CCN(C)CC3)cc2F)nc2ccc(-c3cnn(C4CC4)c3)cn2c1=O`, the “Population Apoptotic (%)” value [1, 5] was 66%, the “Population Fragmented Nuclei (%)” value [1, 5] was 29% and the “Population Healthy Nuclei (%)” value [1, 5] was 57%. For the same compound, the “Population Hoechst High Intensity Objects (%)” value [1, 5] was 11%, the “Population Membrane Permeable-Phenotype (%)” value [1, 5] was 9% and the “Population Mitochondria Different-Phenotype (%)” value [1, 5] was 4%. The “Population Mitotic Cells (%)” value [1, 5] was 33%, the “Population Normal (%)” value [1, 5] was 88% and the “Population Pyknosed Nuclei (%)” value [1, 5] was 12%. The “Population Tubulin-Different-Phenotype (%)” value [1, 5] was 4%, the “Total Cell Count” value [1, 5] was 222 and the “Population Apoptotic (%)” value [1, 6] was 50%. The “Population Fragmented Nuclei (%)” value [1, 6] was 49%, the “Population Healthy Nuclei (%)” value [1, 6] was 40% and the “Population Hoechst High Intensity Objects (%)” value [1, 6] was 24%. The “Population Membrane Permeable-Phenotype (%)” value [1, 6] was 0%, the “Population Mitochondria Different-Phenotype (%)” value [1, 6] was 0% and the “Population Mitotic Cells (%)” value [1, 6] was 50%. For the same compound, the “Population Normal (%)” value [1, 6] was 75%, the “Population Pyknosed Nuclei (%)” value [1, 6] was 10% and the “Population Tubulin-Different-Phenotype (%)” value [1, 6] was 0%. The “Total Cell Count” value [1, 6] was 73, the “Population Apoptotic (%)” value [1, 7] was 67% and 50% and the “Population Fragmented Nuclei (%)” value [1, 7] was 32% and 29%. The “Population Healthy Nuclei (%)” value [1, 7] was 39% and 54%, the “Population Hoechst High Intensity Objects (%)” value [1, 7] was 45% and 41% and the “Population Membrane Permeable-Phenotype (%)” value [1, 7] was 19% and 13%. For the same compound, the “Population Mitochondria Different-Phenotype (%)” value [1, 7] was 3% and 4%, the “Population Mitotic Cells (%)” value [1, 7] was 32% and 50% and the “Population Normal (%)” value [1, 7] was 54% and 58%. The “Population Pyknosed Nuclei (%)” value [1, 7] was 27% and 16%, the “Population Tubulin-Different-Phenotype (%)” value [1, 7] was 30% and 20% and the “Total Cell Count” value [1, 7] was 373 and 542. The “Population Apoptotic (%)” value [1, 8] was 78% and 64%, the “Population Fragmented Nuclei (%)” value [1, 8] was 34% and 56% and the “Population Healthy Nuclei (%)” value [1, 8] was 42%. The “Population Hoechst High Intensity Objects (%)” value [1, 8] was 79% and 58%, the “Population Membrane Permeable-Phenotype (%)” value [1, 8] was 11% and 8% and the “Population Mitotic Cells (%)” value [1, 8] was 21% and 35%. For the same compound, the “Population Normal (%)” value [1, 8] was 20% and 41%, the “Population Tubulin-Different-Phenotype (%)” value [1, 8] was 6% and 8% and the “Population Apoptotic (%)” value [1, 9] was 85%. The “Population Fragmented Nuclei (%)” value [1, 9] was 26%, the “Population Healthy Nuclei (%)” value [1, 9] was 60% and the “Population Hoechst High Intensity Objects (%)” value [1, 9] was 12%. The “Population Membrane Permeable-Phenotype (%)” value [1, 9] was 5%, the “Population Mitochondria Different-Phenotype (%)” value [1, 9] was 2% and the “Population Mitotic Cells (%)” value [1, 9] was 14%. The “Population Normal (%)” value [1, 9] was 87%, the “Population Pyknosed Nuclei (%)” value [1, 9] was 13% and the “Population Tubulin-Different-Phenotype (%)” value [1, 9] was 4%. The “Total Cell Count” value [1, 9] was 230, the “Population Apoptotic (%)” value [1, 10] was 80% and the “Population Fragmented Nuclei (%)” value [1, 10] was 58%. The “Population Healthy Nuclei (%)” value [1, 10] was 34%, the “Population Hoechst High Intensity Objects (%)” value [1, 10] was 20% and the “Population Membrane Permeable-Phenotype (%)” value [1, 10] was 8%. The “Population Mitochondria Different-Phenotype (%)” value [1, 10] was 12%, the “Population Mitotic Cells (%)” value [1, 10] was 20% and the “Population Normal (%)” value [1, 10] was 79%. The “Population Pyknosed Nuclei (%)” value [1, 10] was 6%, the “Population Tubulin-Different-Phenotype (%)” value [1, 10] was 8% and the “Total Cell Count” value [1, 10] was 91. The “Population Apoptotic (%)” value [1, 11] was 46% and 54%, the “Population Fragmented Nuclei (%)” value [1, 11] was 40% and 29% and the “Population Healthy Nuclei (%)” value [1, 11] was 46% and 57%. For the same compound, the “Population Hoechst High Intensity Objects (%)” value [1, 11] was 42% and 34%, the “Population Membrane Permeable-Phenotype (%)” value [1, 11] was 21% and the “Population Mitotic Cells (%)” value [1, 11] was 53% and 45%. For the same compound, the “Population Normal (%)” value [1, 11] was 57% and 65%, the “Population Pyknosed Nuclei (%)” value [1, 11] was 13% and the “Population Tubulin-Different-Phenotype (%)” value [1, 11] was 37% and 21%. The “Total Cell Count” value [1, 11] was 395 and 524, the “Population Apoptotic (%)” value [1, 12] was 60% and 68% and the “Population Fragmented Nuclei (%)” value [1, 12] was 58% and 33%. The “Population Healthy Nuclei (%)” value [1, 12] was 37% and 44%, the “Population Hoechst High Intensity Objects (%)” value [1, 12] was 58% and 77% and the “Population Membrane Permeable-Phenotype (%)” value [1, 12] was 13% and 9%. For the same compound, the “Population Mitochondria Different-Phenotype (%)” value [1, 12] was 23% and 0%, the “Population Mitotic Cells (%)” value [1, 12] was 40% and 31% and the “Population Normal (%)” value [1, 12] was 41% and 22%. For the same compound, the “Population Apoptotic (%)” value [1, 13] was 57%, the “Population Fragmented Nuclei (%)” value [1, 13] was 39% and the “Population Healthy Nuclei (%)” value [1, 13] was 47%. The “Population Hoechst High Intensity Objects (%)” value [1, 13] was 43%, the “Population Membrane Permeable-Phenotype (%)” value [1, 13] was 14% and the “Population Mitochondria Different-Phenotype (%)” value [1, 13] was 1%. For the same compound, the “Population Mitotic Cells (%)” value [1, 13] was 42%, the “Population Normal (%)” value [1, 13] was 56% and the “Population Pyknosed Nuclei (%)” value [1, 13] was 13%. For the same compound, the “Population Tubulin-Different-Phenotype (%)” value [1, 13] was 31%, the “Total Cell Count” value [1, 13] was 344 and the “Population Apoptotic (%)” value [1, 14] was 60%. The “Population Healthy Nuclei (%)” value [1, 14] was 57%, the “Population Hoechst High Intensity Objects (%)” value [1, 14] was 19% and the “Population Membrane Permeable-Phenotype (%)” value [1, 14] was 16%. The “Population Mitotic Cells (%)” value [1, 14] was 40%, the “Population Normal (%)” value [1, 14] was 80% and the “Population Pyknosed Nuclei (%)” value [1, 14] was 3%. For the same compound, the “Population Tubulin-Different-Phenotype (%)” value [1, 14] was 24%, the “Total Cell Count” value [1, 14] was 159 and the “Growth Rate” value [2, 15] was 1. The “Growth Rate” value [2, 16] was 0, the “Growth Rate” value ([2]; 12 h, replicate number 2, timepoint 12 hours) was 1 and the “Growth Rate” value [2, 17] was 1. The “Growth Rate” value [2, 18] was 1, the “Growth Rate” value [3, 15] was 0 and the “Growth Rate” value [3, 19] was 1. The “Growth Rate” value [3, 17] was 1, the “Growth Rate” value [3, 18] was 1 and the “Growth Rate” value ([4]; 0 h, replicate number 2, timepoint 0 hours) was 0. The “Growth Rate” value [4, 16] was 1, the “Growth Rate” value [4, 19] was 0 and the “Growth Rate” value [4, 17] was 0. For the same compound, the “Growth Rate” value ([4]; 18 h, replicate number 2, timepoint 18 hours) was 1, the “Growth Rate” value [4, 18] was 0 and the “Growth Rate” value ([4]; 24 h, replicate number 2, timepoint 24 hours) was 1.
